The source made the active and inactive calls. No cut-off for these calls is given here.

This is an account of results in ChEMBL document CHEMBL3400034, “Design, synthesis and biological evaluation of di-substituted noscapine analogs as potent and microtubule-targeted anticancer agents” (Bioorg Med Chem Lett, 2015).

Assay [1] concerns MDA-MB-231. As to the kind of experiment: Induction of apoptosis in human MDA-MB-231 cells assessed as increase in caspase-3/7 activity by measuring Z-DEVD-aminoluciferin cleavage at 10 uM after 24 hrs by luminescence plate reader based method. Type of assay: functional, cell-based. Summed up: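 Lysates from treated and control MDA-MB-231 cells assayed for caspase-3/7 activity by luminescence from cleavage of Z-DEVD-aminoluciferin substrate; activity expressed relative to untreated control.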

In assay [2] the test system is MDA-MB-231. Briefly: Induction of apoptosis in human MDA-MB-231 cells assessed as accumulation at subG1 phase at 10 uM after 12 to 48 hrs by propidium iodide staining based FACS method. The class given is functional, cell-based. Summed up:
(§1)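 MDA-MB-231 cells treated for 0–48 h (compounds at 10 µM or 25 µM depending on analog); DNA stained with propidium iodide and cell cycle profiles read by flow cytometry; G2/M (4N DNA) and sub-G1 (apoptotic index) populations quantified at each time point.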
(In general: Flow cytometry measures light scatter and fluorescence of single cells or particles in a stream.)

Assay [3] has as its target T1, Tubulin (Bos taurus) (UniProt Q6B856+Q862L2+Q862F3). As to the kind of experiment: Inhibition of bovine brain tubulin polymerization at 25 uM incubated for 10 to 30 mins by spectrophotometry based light scattering assay. Summed up: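 Assembly of 12 µM tubulin followed by turbidity (light scattering) at 350 nm over 30 min with compound at 0–25 µM; relative absorbance compared with control.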

The target of assay [4] is T1, Tubulin (Bos taurus). Briefly: Inhibition of bovine brain tubulin polymerization incubated for 10 to 30 mins by spectrophotometry based light scattering assay. Summed up:
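Polymerisation of 12 µM tubulin followed by turbidity (light scattering) at 350 nm. Compound range 0–25 µM, over 30 min. Reported as relative absorbance.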

In assay [5] the test system is MDA-MB-231. As to the kind of experiment: Induction of apoptosis in human MDA-MB-231 cells assessed as reduction in survivin protein expression at 10 uM after 24 hrs by immunoblot method. Type of assay: functional, cell-based. Summed up: (§2)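 Protein lysates from treated and control MDA-MB-231 cells analysed by immunoblot, probed for survivin and cleaved PARP, with β-actin as loading control.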

The subject of assay [6] is MDA-MB-231. As to the kind of experiment: Induction of cell cycle arrest in human MDA-MB-231 cells assessed as accumulation at G2/M phase at 10 uM after 12 to 48 hrs by propidium iodide staining based FACS method. Type of assay: functional. Summed up: as §1
In assay [7] the target is T1, Tubulin (Bos taurus). Briefly: (§3) Binding affinity to bovine brain tubulin assessed as reduction in tubulin intrinsic tryptophan fluorescence intensity incubated for 45 mins by spectrophotometry based fluorescence titration assay. Summed up:
(§4)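 Tubulin binding measured as quenching of intrinsic tryptophan fluorescence across increasing compound concentrations. KD derived from double reciprocal plots. Mean ± S.D. of three independent experiments, each performed in triplicate.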

A further assay deals with Tubulin (Bos taurus, UniProt Q6B856+Q862L2+Q862F3). The assay is described as §3. Summed up:
as §4

The nature of assay [8]: Cytotoxicity activity against human PC3 cells after 48 hrs by MTT assay. The class given is functional, cell-based. Particulars: PC-3, 48 h. Summed up: (§5)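 Cells exposed for 48 h to increasing gradient concentrations. Proliferation read by MTT assay as percentage cell survival. IC50 is the drug concentration giving 50% inhibition of proliferation.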
In general terms: Tetrazolium assays rely on reduction of a dye to a coloured formazan, in cell work by metabolically active cells.

Assay [9] relates to MDA-MB-231. Briefly: Induction of apoptosis in human MDA-MB-231 cells assessed as increase in cleaved PARP protein level at 10 uM after 24 hrs by immunoblot method. Type of assay: functional, cell-based. Summed up: as §2
(In general: Immunoblotting shows a protein as a band on a membrane.)

Assay [10] deals with MDA-MB-231. Briefly: Cytotoxicity activity against human MDA-MB-231 cells after 48 hrs by MTT assay. The class given is functional, cell-based. Particulars: MDA-MB-231, 48 h. Summed up: as §5
Assay [11] relates to MDA-MB-231. Briefly: Induction of apoptosis in human MDA-MB-231 cells assessed as accumulation at subG1 phase at 25 uM after 12 to 48 hrs by propidium iodide staining based FACS method. The class given is functional, cell-based. Summed up:
(§6)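 MDA-MB-231 cells treated for 0–48 h, with samples at several time points. Concentration was 10 µM for some analogs and 25 µM for others. DNA stained with propidium iodide and analysed by flow cytometry. 2N DNA scored as G1, 4N as G2/M, below 2N as sub-G1 (apoptotic index).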

Assay [12] concerns MDA-MB-231. As to the kind of experiment: Induction of apoptosis in human MDA-MB-231 cells assessed as increase in caspase-3/7 activity by measuring Z-DEVD-aminoluciferin cleavage at 25 uM after 24 hrs by luminescence plate reader based method. Type of assay: functional, cell-based. Summed up:
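Lysates from treated and control cells assayed for caspase-3/7 activity. Read-out was luminescence from cleavage of Z-DEVD-aminoluciferin, expressed relative to control.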

Assay [13] concerns MDA-MB-231. As to the kind of experiment: Induction of apoptosis in human MDA-MB-231 cells assessed as reduction in survivin protein expression at 25 uM after 24 hrs by immunoblot method. The class given is functional, cell-based. Summed up: (§7)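 Lysates from treated and control cells run on immunoblots. Probed for survivin and cleaved PARP, with β-actin as loading control.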

Assay [14] deals with MDA-MB-231. Briefly: Induction of cell death in human MDA-MB-231 cells at 25 uM after 48 hrs by propidium iodide staining based FACS method. The class given is functional. Summed up: as §6
For assay [15], the system named is MDA-MB-231. Briefly: Induction of cell cycle arrest in human MDA-MB-231 cells assessed as accumulation at G2/M phase at 25 uM after 12 to 48 hrs by propidium iodide staining based FACS method. The class given is functional. Summed up:
as §6

Assay [16] has as its system MDA-MB-231. As to the kind of experiment: Induction of apoptosis in human MDA-MB-231 cells assessed as increase in cleaved PARP protein level at 25 uM after 24 hrs by immunoblot method. Type of assay: functional, cell-based. Summed up: as §7
The test system of assay [17] is MDA-MB-231. Briefly: Induction of cell death in human MDA-MB-231 cells at 10 uM after 48 hrs by propidium iodide staining based FACS method. Type of assay: functional. Summed up:
as §6

What is called Kd is the concentration at which binding is half-saturated. As usually defined, the IC50 is the midpoint of a concentration-inhibition curve. Read a high IC50 as weaker potency. Take `COc1ccc2c(c1O)C(=O)O[C@@H]2[C@H]1c2c(c(Br)c3c(c2OC)OCO3)CCN1C`: the outcome with MDA-MB-231 [1], in the assay on MDA-MB-231 [2] and in the assay on MDA-MB-231 [9] was Active. Besides, the inhibition entry on Tubulin (Bos taurus) [3] was “Active”. For the same compound, the inhibition entry at Tubulin (Bos taurus) [4] was “Dose-dependent effect”. The outcome in the assay with MDA-MB-231 [5] was inactive. The Activity with MDA-MB-231 [6] is 15%; at Tubulin (Bos taurus) [7] it was “Dose-dependent effect”. On Tubulin, the Kd is 55 µM. The IC50 in assay [8] amounted to 5.6 µM; in the assay on MDA-MB-231 [10], 2.2 µM.
`COc1ccc2c(c1OC(=O)NCc1ccccc1)C(=O)O[C@@H]2[C@H]1c2c(c(Br)c3c(c2OC)OCO3)CCN1C`: the outcome in the assay on MDA-MB-231 [11], in the assay on MDA-MB-231 [12], in the assay on MDA-MB-231 [13] and with MDA-MB-231 [16] was Active. Moreover, the Activity in the assay with MDA-MB-231 [14] is 80%; in the assay with MDA-MB-231 [15], 15%; on Tubulin (Bos taurus) [7] it was “Dose-dependent effect”. For the same compound, at Tubulin (Bos taurus) [4], the inhibition entry was “Dose-dependent effect”. For the same compound, the Kd at Tubulin is 21 µM. Moreover, the IC50 in assay [8] was 49.4 µM; in the assay on MDA-MB-231 [10] it was 20 µM.
In the case of `COc1ccc2c(c1OC(C)=O)C(=O)O[C@@H]2[C@H]1c2c(c(Br)c3c(c2OC)OCO3)CCN1C`, the outcome with MDA-MB-231 [1], in the assay with MDA-MB-231 [2] and with MDA-MB-231 [9] was Active. In addition, on Tubulin (Bos taurus) [4], the inhibition entry was “Dose-dependent effect”. Also, the outcome with MDA-MB-231 [5] was inactive. The Activity in the assay on MDA-MB-231 [6] is 15%; in the assay on MDA-MB-231 [17], 80%; at Tubulin (Bos taurus) [7], “Dose-dependent effect”. Moreover, the dissociation constant (Kd) at Tubulin is 44 µM. Besides, the IC50 in assay [8] came out at 48.9 µM; in the assay on MDA-MB-231 [10], 2.5 µM.
On to `CCNC(=O)Oc1c(OC)ccc2c1C(=O)O[C@@H]2[C@H]1c2c(c(Br)c3c(c2OC)OCO3)CCN1C`, for which the result in the assay with MDA-MB-231 [11], in the assay with MDA-MB-231 [12], in the assay on MDA-MB-231 [13] and in the assay with MDA-MB-231 [16] was Active. The Activity is 80% in the assay with MDA-MB-231 [14], 15% in the assay with MDA-MB-231 [15] and “Dose-dependent effect” on Tubulin (Bos taurus) [7]. Besides, the inhibition result at Tubulin (Bos taurus) [4] was “Dose-dependent effect”. For the same compound, the Kd at Tubulin turned out to be 26 µM. For the same compound, the IC50 in [8] came to 22 µM; in the assay on MDA-MB-231 [10], 3.9 µM.
